The text below walks through data of ChEMBL document CHEMBL4014306, “Pyrazolopyrimidines as Potent Stimulators for Transient Receptor Potential Canonical 3/6/7 Channels” (J Med Chem, 2017).

What all share (assay type): cell-based
The target of test [1] is T1, Transient receptor potential cation channel subfamily V member 3 (Mus musculus) (UniProt Q8K424).
T1 sequence (whole entry): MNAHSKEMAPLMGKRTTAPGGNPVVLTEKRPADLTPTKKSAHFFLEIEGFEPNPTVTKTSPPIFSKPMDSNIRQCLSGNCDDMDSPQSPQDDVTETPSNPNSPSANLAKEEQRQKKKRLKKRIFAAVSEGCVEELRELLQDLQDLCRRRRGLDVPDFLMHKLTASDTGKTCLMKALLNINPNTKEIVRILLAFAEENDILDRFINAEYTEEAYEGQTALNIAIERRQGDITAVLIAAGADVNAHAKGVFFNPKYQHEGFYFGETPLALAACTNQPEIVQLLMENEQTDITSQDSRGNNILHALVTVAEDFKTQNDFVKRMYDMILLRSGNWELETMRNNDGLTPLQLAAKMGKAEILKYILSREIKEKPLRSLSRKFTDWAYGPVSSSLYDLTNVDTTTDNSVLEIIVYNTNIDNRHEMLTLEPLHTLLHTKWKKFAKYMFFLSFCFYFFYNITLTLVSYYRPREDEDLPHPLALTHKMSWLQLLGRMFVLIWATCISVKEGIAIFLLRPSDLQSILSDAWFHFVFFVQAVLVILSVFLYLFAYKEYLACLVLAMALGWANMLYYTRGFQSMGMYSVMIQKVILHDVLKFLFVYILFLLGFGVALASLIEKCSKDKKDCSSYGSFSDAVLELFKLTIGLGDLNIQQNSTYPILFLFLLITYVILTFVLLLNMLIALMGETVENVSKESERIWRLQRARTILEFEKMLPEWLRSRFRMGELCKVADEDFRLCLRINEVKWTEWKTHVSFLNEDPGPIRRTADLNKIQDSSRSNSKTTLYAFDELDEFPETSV
Nature of the test: Agonist activity at mouse TRPV3 expressed in HEK293 cells assessed as increase in intracellular calcium level at 33 uM measured for 2.5 mins by Fluo-8-AM dye based fluorescence assay. (Calcium flux is commonly read through the fluorescence of an indicator in the cells.)

Test [2] concerns the target Transient receptor potential cation channel subfamily M member 8 (Mus musculus) (UniProt Q8R4D5). Nature of the test: Agonist activity at mouse TRPM8 expressed in HEK293 cells assessed as increase in intracellular calcium level at 33 uM measured for 2.5 mins by Fluo-8-AM dye based fluorescence assay.
The target of test [3] is T2, Short transient receptor potential channel 4 (Mus musculus) (UniProt Q9QUQ5).
T2 sequence (whole entry): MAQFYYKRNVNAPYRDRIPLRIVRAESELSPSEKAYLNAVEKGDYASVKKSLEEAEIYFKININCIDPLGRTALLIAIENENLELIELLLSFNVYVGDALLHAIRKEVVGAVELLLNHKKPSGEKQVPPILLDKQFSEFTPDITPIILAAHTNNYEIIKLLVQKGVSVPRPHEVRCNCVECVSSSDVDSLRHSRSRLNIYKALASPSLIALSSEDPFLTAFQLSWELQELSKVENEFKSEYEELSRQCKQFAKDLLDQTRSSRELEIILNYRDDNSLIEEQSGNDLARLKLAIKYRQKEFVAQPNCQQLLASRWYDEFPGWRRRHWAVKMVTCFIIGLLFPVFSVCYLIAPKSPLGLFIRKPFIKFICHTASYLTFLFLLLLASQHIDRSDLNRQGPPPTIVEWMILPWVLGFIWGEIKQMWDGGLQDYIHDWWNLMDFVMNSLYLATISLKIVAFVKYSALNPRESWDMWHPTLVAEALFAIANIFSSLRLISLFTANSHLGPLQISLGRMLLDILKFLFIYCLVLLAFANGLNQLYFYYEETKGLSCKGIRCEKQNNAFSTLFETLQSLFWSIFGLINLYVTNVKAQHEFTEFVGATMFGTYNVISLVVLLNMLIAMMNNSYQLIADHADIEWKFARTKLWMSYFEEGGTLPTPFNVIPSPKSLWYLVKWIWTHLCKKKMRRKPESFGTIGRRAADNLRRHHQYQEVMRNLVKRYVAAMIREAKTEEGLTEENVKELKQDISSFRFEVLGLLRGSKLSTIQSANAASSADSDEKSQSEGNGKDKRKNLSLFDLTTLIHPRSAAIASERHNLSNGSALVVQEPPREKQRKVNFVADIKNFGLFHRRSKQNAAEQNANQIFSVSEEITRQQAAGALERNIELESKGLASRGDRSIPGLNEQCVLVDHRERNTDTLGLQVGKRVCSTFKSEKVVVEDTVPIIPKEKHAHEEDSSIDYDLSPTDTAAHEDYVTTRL
As to the kind of experiment: Agonist activity at mouse TRPC4beta expressed in HEK293 cells co-expressing MOR assessed as increase in intracellular calcium level at 33 uM measured for 2.5 mins by Fluo-8-AM dye-based fluorescence assay.

Test [4] addresses T2, Short transient receptor potential channel 4 (Mus musculus). As to the kind of experiment: Inhibition of mouse TRPC4beta expressed in HEK293 cells co-expressing MOR assessed as decrease in DAMGO-evoked membrane depolarization at 22 uM preincubated for 2 mins followed by DAMGO addition measured for 2.5 mins by FLIPR membrane potential dye-based fluorescence assay relative to control. Summed up: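 Same TRP panel as for the stimulation tests, with FMP dye for TRPC4 and M5 and Fluo8-AM for TRPA1, V1 and M8. Compound applied for 2 min before the channel agonist (TRPC4: 1 μM DAMGO). Inhibition of the agonist response measured on a FlexStation at 32 °C.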

Active and inactive are the calls of the source. The rule behind the calls is not given here.

As a reminder, the inhibition is the drop in the measured response relative to a control, in per cent.

Transient receptor potential cation channel subfamily M member 8 (Mus musculus), sequence (Q8R4D5 whole entry): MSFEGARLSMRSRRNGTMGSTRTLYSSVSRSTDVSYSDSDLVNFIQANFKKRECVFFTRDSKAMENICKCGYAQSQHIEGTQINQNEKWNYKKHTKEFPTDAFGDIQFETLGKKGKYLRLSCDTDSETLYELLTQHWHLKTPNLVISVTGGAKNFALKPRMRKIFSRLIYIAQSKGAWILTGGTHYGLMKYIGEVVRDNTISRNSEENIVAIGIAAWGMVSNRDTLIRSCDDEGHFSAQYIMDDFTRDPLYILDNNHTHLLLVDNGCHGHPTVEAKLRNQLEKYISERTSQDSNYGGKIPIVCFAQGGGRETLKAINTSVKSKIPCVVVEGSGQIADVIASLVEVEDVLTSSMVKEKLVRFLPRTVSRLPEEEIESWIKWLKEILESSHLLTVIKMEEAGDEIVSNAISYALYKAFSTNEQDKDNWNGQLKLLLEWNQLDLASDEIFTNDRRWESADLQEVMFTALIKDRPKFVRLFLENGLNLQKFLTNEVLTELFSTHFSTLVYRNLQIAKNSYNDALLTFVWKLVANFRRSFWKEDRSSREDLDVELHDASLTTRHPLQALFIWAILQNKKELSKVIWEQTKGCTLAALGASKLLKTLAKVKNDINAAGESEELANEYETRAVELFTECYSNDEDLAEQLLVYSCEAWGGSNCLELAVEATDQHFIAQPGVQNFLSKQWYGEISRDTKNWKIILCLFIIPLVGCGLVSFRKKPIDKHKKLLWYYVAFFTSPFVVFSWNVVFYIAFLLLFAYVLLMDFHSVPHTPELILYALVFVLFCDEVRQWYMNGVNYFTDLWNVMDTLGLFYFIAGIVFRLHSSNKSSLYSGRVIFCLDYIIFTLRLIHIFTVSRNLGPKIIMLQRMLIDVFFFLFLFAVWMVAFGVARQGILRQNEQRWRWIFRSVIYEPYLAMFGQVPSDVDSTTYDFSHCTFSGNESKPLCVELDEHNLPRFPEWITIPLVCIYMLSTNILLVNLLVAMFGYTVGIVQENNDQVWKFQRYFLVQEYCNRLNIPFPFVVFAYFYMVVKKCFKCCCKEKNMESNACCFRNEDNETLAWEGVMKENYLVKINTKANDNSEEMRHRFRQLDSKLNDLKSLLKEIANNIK

Regarding `Cc1nn2c(O)cc(C3CCN(C(=O)OCc4ccccc4)CC3)nc2c1-c1ccc(Cl)cc1`, the result in test [1], in test [2] and in test [3] was inactive.

Turning to `Cc1nn2c(O)cc(C3CCN(C(=O)OCc4ccccc4)CC3)nc2c1-c1ccc(F)cc1`, the outcome in test [1], in test [2] and in test [3] was inactive. For the same compound, in test [4], the inhibition was found to be 13%.

In the case of `CCOC(=O)N1CCC(c2cc(O)n3nc(C)c(-c4ccc(F)cc4)c3n2)CC1`, the result in test [1], in test [2] and in test [3] was inactive.

In the case of `CCOC(=O)N1CCC(c2cc(O)n3nc(C)c(-c4ccc(C(F)(F)F)cc4)c3n2)CC1`, the result in test [1], in test [2] and in test [3] was inactive. Moreover, the inhibition in test [4] worked out at 33%.
